Data set [1] deals with Cyclin-dependent kinase 2 (Homo sapiens, UniProt P24941). Kind of data set: Inhibition of CDK2.
For data set [2], the target named is Cyclin-dependent kinase 1 (Homo sapiens, UniProt P06493). Kind of data set: Inhibition of CDK1.
In data set [3] the target is Cyclin-dependent kinase 4 (Homo sapiens, UniProt P11802). Put plainly: Inhibition of CDK4.
A further data set deals with Kidney. Put plainly: Biodistribution in Wistar rat kidney at 0.2 to 0.3 MBq, iv after 5 mins. It is filed as ADME, organism-based. As to conditions: in vivo. An outline of the steps:
(§1)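 Normal male Wistar rats (180 ± 20 g) given a single iv tail-vein injection of 0.2–0.3 MBq radiotracer in solution containing 1% HSA. Under ether anaesthesia at 5 min p.i., blood was taken by heart puncture and the animals euthanized. Organs were removed, weighed and counted in a calibrated well counter. Results are SUV = (organ activity/organ weight)/(given activity/body weight); mean ± SD, n = 8.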

For another data set, the system named is Lung. Kind of data set: Biodistribution in Wistar rat lung at 0.2 to 0.3 MBq, iv after 5 mins. It is filed as ADME, organism-based. As to conditions: in vivo. An outline of the steps:
as §1

The subject of another data set is FaDu. Kind of data set: Cellular uptake in human FADU cells measured per mg of protein at 25 kBq after 1 hr. The class given is ADME, cell-based. The method, boiled down:
(§2)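 HT-29 cells in McCoy's 5A and FaDu cells in RPMI 1640, both with 10% FBS, were seeded at 5 × 10⁴ cells/well and left overnight. About 25 kBq radiotracer in 0.25 mL medium was added at 37 °C. Cells were washed three times with ice-cold PBS, lysed in 0.1 M NaOH/1% SDS and gamma-counted. Protein was measured by BCA; results are %ID/mg protein.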

Data set [4] in a line: Stability in Wistar rat plasma after 24 hrs. It is filed as ADME, cell-free. As to conditions: read-out: Stability. An outline of the steps:
(§3)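 50 kBq radiotracer was added to 1 mL of PBS (0.1 M, pH 7.4), ethanol, culture medium (RPMI + 10% FKS + 1% pen/strep) or fresh rat plasma and held at 37 °C for 30 min or 24 h. Samples were analysed by radio-HPLC on a C18 column with a Soerensen buffer (0.01 M, pH 7.4)/methanol gradient; intact tracer is reported as percent.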

Data set [5] is described as follows: Stability in Wistar rat plasma after 30 mins. It is filed as ADME, cell-free. As to conditions: read-out: Stability. The method, boiled down: as §3
A short description of data set [6]: Stability in ethanol after 30 mins by HPLC. The class given is physicochemical. As to conditions: read-out: Stability. An outline of the steps:
as §3

Data set [7] is described as follows: Stability in ethanol after 24 hrs by HPLC. The class given is physicochemical. As to conditions: read-out: Stability. The method, boiled down:
as §3

The subject of another data set is Liver. Kind of data set: Biodistribution in Wistar rat liver at 0.2 to 0.3 MBq, iv after 5 mins. The class given is ADME, organism-based. As to conditions: in vivo. An outline of the steps: as §1
Data set [8] is described as follows: Stability in cell culture medium after 24 hrs by HPLC. As to conditions: read-out: Stability. The class given is physicochemical. The method, boiled down: as §3
A short description of data set [9]: Lipophilicity log D at pH 7.4. It is filed as physicochemical. As to conditions: buffer.
The nature of data set [10]: Stability in PBS buffer at pH7.4 after 24 hrs by HPLC. The class given is physicochemical. As to conditions: pH 7.4, read-out: Stability. An outline of the steps:
as §3

Data set [11] can be described thus: Stability in PBS buffer at pH7.4 after 30 mins by HPLC. As to conditions: pH 7.4, read-out: Stability. The class given is physicochemical. The method, boiled down: as §3
In another data set the test system is HT-29. Kind of data set: Cellular uptake in human HT-29 cells measured per mg of protein at 25 kBq after 1 hr. It is filed as ADME, cell-based. As to conditions: ht-29, 1 h. An outline of the steps:
as §2

Four molecules from ChEMBL document CHEMBL1154741, “Radiosynthesis and radiopharmacological evaluation of cyclin-dependent kinase 4 (Cdk4) inhibitors” (Eur J Med Chem, 2010) can be followed below.

The IC50 is the concentration needed to halve the response being measured. Low readings indicate inhibition by little substance, high ones a need for much substance. By logD is commonly meant lipophilicity at a set pH, counting ionised and neutral species. High values mean higher lipophilicity, low ones lower lipophilicity.

Molecules are shown by their SMILES.

Cyclin-dependent kinase 4, sequence (P11802 whole entry): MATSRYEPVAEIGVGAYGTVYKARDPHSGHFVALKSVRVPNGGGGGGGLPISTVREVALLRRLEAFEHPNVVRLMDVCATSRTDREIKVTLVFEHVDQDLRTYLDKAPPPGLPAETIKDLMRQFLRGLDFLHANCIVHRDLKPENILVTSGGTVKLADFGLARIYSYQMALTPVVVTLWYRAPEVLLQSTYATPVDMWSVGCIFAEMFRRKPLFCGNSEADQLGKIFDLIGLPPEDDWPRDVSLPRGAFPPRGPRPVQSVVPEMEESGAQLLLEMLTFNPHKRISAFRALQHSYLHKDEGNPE
Cyclin-dependent kinase 1, sequence (P06493 whole entry): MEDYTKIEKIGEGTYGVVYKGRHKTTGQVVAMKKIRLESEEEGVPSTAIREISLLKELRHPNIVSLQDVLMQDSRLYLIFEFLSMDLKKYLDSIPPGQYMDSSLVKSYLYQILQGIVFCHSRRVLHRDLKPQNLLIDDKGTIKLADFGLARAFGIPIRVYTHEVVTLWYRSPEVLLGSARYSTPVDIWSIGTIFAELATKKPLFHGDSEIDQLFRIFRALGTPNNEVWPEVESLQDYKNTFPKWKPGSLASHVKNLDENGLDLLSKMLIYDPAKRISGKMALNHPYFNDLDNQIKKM

For `Cc1c(I)c(=O)n(C2CCCC2)c2nc(Nc3ccc(N4CCNCC4)cc3)ncc12`, the IC50 in data set [1] is over 360 nM; in data set [2], over 360 nM; in data set [3], under 20 nM.
Turning to `Cc1c([124I])c(=O)n(C2CCCC2)c2nc(Nc3ccc(N4CCNCC4)cn3)ncc12`, the SUV with Kidney is over 3.2; in the data set on Lung, 8.43; in the data set with Liver it was over 3.2. The molecule also yielded a Drug uptake in the data set with FaDu of 900 %Idose. For the same molecule, the remaining at 24 h in data set [4] is 94%; in data set [7], 97%; in data set [8], 97%; in [10], 95%. Further, the figures for the remaining at 0.5 h in data set [5], in data set [6] and in data set [11] were 94%, 98% and 97%, respectively. Further, in data set [9], the logD came to 1.99.
For `Cc1c([124I])c(=O)n(C2CCCC2)c2nc(Nc3ccc(N4CCNCC4)cc3)ncc12`, the SUV in the data set on Kidney is given as over 3.2; in the data set with Lung, 8.67; in the data set on Liver, over 3.2. In addition, the remaining at 24 h turned out to be 94% in [4], 94% in [7], 96% in [8] and 86% in [10]. Moreover, the remaining at 0.5 h in data set [5] stood at 93%; in [6], 93%; in [11], 92%. In the data set on HT-29, the Drug uptake was determined as 750 %Idose. Moreover, the logD in [9] was determined as 2.77.
`O=c1ccc2cnc(Nc3ccc(N4CCC(CCCO)CC4)cc3)nc2n1C1CC2CCC1C2` (stereo not drawn) had a concentration for half-maximal inhibition (IC50) in [3] of under 20 nM.
